Reference: ChEMBL document CHEMBL1138652, “Chlorothiophenecarboxamides as P1 surrogates of inhibitors of blood coagulation factor Xa” (Bioorg Med Chem Lett, 2004)
Converted amounts (≈) assume the structure as drawn.

Experiments:
Trypsin = Trypsin (Homo sapiens, UniProt P07477+P07478+P35030); assay: Inhibitory concentration against human trypsin activity; type: protein assay
Outline: (§1)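 Human factor Xa, thrombin and trypsin were each monitored in vitro with a protease-specific chromogenic substrate. Inhibition was calculated from the ratio of optical density in drug-containing versus vehicle-containing assays.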

Prothrombin = Prothrombin (Homo sapiens, UniProt P00734); assay: Inhibitory concentration against human thrombin activity; outline: as §1
Coagulation factor X = Coagulation factor X (Homo sapiens, UniProt P00742); assay: Inhibitory concentration against human serine protease factor Xa; outline: as §1
Sequence of Coagulation factor X (P00742 41-179 limits assumed): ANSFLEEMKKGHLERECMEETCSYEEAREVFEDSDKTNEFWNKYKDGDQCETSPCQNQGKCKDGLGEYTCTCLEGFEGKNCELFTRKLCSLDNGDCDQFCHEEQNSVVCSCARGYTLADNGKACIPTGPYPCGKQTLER
Sequence of Coagulation factor X (P00742 235-488 limits assumed): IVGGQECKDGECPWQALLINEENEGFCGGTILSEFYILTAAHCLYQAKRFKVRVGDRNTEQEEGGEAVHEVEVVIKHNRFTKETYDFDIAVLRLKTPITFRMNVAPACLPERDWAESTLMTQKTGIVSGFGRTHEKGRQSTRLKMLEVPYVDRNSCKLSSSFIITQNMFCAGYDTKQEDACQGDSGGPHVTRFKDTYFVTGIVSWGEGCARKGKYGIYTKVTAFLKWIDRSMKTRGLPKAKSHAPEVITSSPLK

[1] = Maximum absorbable dose of compound after administration at dose of 10 mg/kg was determined; type: ADME, organism-based; set-up: dose 10 mg/kg; details: human
[2] = Solubility was determined; type: ADME; details: human
Outline: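 Shake-flask solubility was measured in phosphate buffer at pH 7 and 37 °C.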

[3] = Half life of compound after intravenous administration at dose of 0.15 mg/kg in female dogs was determined; details: dog, in vivo
[4] = Area under curve concentration of compound at 6 hr after peroral administration at dose of 0.5 mg/kg in female monkeys was determined; type: ADME, organism-based; set-up: time < 6 hr, dose 0.5 mg/kg, route oral; details: cercopithecidae, in vivo, po
Outline: (§2)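 Pharmacokinetics were studied in male Wistar rats (N = 3), female Beagle dogs (N = 2) and female Cynomolgus monkeys (N = 2). Each animal received single intravenous and oral doses. Plasma concentration–time data gave Cmax, tmax, AUC, t1/2, CL, Vss and oral bioavailability.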

[5] = Area under curve concentration of compound at 6 hr after peroral administration at dose of 0.5 mg/kg in male wistar rats was determined; type: ADME, organism-based; set-up: time < 6 hr, dose 0.5 mg/kg, route oral; details: rat, in vivo, po; outline: as §2
[6] = Maximum time taken for concentration of compound in plasma after peroral administration at dose of 0.5 mg/kg in male wistar rats was determined; type: ADME, organism-based; set-up: dose 0.5 mg/kg, route oral; details: rat, po; outline: as §2
[7] = Bioavailability of compound after peroral administration at dose of 0.5 mg/kg in male wistar rats was determined; type: ADME, organism-based; details: rat, in vivo, po, read-out: Bioavailabiility; outline: as §2
[8] = Clearance of compound after intravenous administration at dose of 0.2 mg/kg in male wistar rats was determined; type: ADME, organism-based; set-up: dose 0.2 mg/kg, route intravenous; details: rat, in vivo; outline: as §2
[9] = Area under curve concentration of compound after intravenous administration at dose of 0.2 mg/kg in male wistar rats was determined; type: ADME, organism-based; set-up: dose 0.2 mg/kg, route intravenous; details: rat, in vivo; outline: as §2
[10] = Maximum time taken for concentration of compound in plasma after peroral administration at dose of 0.5 mg/kg in female monkeys was determined; type: ADME, organism-based; set-up: dose 0.5 mg/kg, route oral; details: cercopithecidae, po; outline: as §2
[11] = Area under curve concentration of compound after intravenous administration at dose of 0.2 mg/kg in female monkeys was determined; type: ADME, organism-based; set-up: dose 0.2 mg/kg, route intravenous; details: cercopithecidae, in vivo; outline: as §2
[12] = Maximum plasma concentration after peroral administration of compound at dose of 0.5 mg/kg in female dogs was determined; type: ADME, organism-based, Canis lupus familiaris; set-up: dose 0.5 mg/kg, route oral; details: dog, po; outline: as §2
[13] = Area under curve concentration of compound after intravenous administration at dose of 0.15 mg/kg in female dogs was determined; details: dog, in vivo
[14] = Half life of compound after intravenous administration at dose of 0.2 mg/kg in male wistar rats was determined; type: ADME, organism-based; set-up: dose 0.2 mg/kg, route intravenous; details: rat, in vivo; outline: as §2
[15] = Maximum plasma concentration after peroral administration of compound at dose of 0.5 mg/kg in female monkeys was determined; type: ADME, organism-based; set-up: dose 0.5 mg/kg, route oral; details: cercopithecidae, po; outline: as §2
[16] = Clearance of compound after intravenous administration at dose of 0.15 mg/kg in female dogs was determined; details: dog, in vivo
[17] = Area under curve concentration of compound at 6 hr after peroral administration at dose of 0.5 mg/kg in female dogs was determined; type: ADME, organism-based, Canis lupus familiaris; set-up: time < 6 hr, dose 0.5 mg/kg, route oral; details: dog, in vivo, po; outline: as §2
[18] = Clearance of compound after intravenous administration at dose of 0.2 mg/kg in female monkeys was determined; type: ADME, organism-based; set-up: dose 0.2 mg/kg, route intravenous; details: cercopithecidae, in vivo; outline: as §2
[19] = Steady state volume of distribution of compound after intravenous administration at dose of 0.2 mg/kg in female monkeys was determined; type: ADME, organism-based; set-up: dose 0.2 mg/kg, route intravenous; details: cercopithecidae, in vivo, read-out: Vss; outline: as §2
[20] = Steady state volume of distribution of compound after intravenous administration at dose of […] was determined; type: ADME, organism-based, Canis lupus familiaris; set-up: route intravenous; details: dog, in vivo, read-out: Vss; outline: as §2
[21] = Bioavailability of compound after peroral administration at dose of 0.5 mg/kg in female monkeys was determined; type: ADME, organism-based; details: cercopithecidae, in vivo, po, read-out: Bioavailabiility; outline: as §2
[22] = Half life of compound after intravenous administration at dose of 0.2 mg/kg in female monkeys was determined; type: ADME, organism-based; set-up: dose 0.2 mg/kg, route intravenous; details: cercopithecidae, in vivo; outline: as §2
[23] = Maximum time taken for concentration of compound in plasma after peroral administration at dose of 0.5 mg/kg in female dogs was determined; type: ADME, organism-based, Canis lupus familiaris; set-up: dose 0.5 mg/kg, route oral; details: dog, po; outline: as §2
[24] = Maximum plasma concentration after peroral administration of compound at dose of 0.5 mg/kg in male wistar rats was determined; type: ADME, organism-based; set-up: dose 0.5 mg/kg, route oral; details: rat, po; outline: as §2
[25] = Bioavailability of compound after peroral administration at dose of 0.5 mg/kg in female dogs was determined; type: ADME, organism-based, Canis lupus familiaris; details: dog, in vivo, po, read-out: Bioavailabiility; outline: as §2
[26] = Steady state volume of distribution of compound after intravenous administration at dose of 0.2 mg/kg in male wistar rats was determined; type: ADME, organism-based; set-up: dose 0.2 mg/kg, route intravenous; details: rat, in vivo, read-out: Vss; outline: as §2

CCOC[C@@H](NC(=O)c1ccc(Cl)s1)C(=O)Nc1ccc(N2CCOCC2=O)c(C)c1
IC50 (Trypsin): > 10 µM | IC50 (Prothrombin): > 10 µM | IC50 (Coagulation factor X): 0.01 µM

COCCOC[C@@H](NC(=O)c1ccc(Cl)s1)C(=O)Nc1ccc(N2CCOCC2=O)c(C)c1
MAD [1]: 22 mg/kg | solubility [2]: 1.05 mg/mL (≈ 2130 µM) | IC50 (Coagulation factor X): 0.011 µM

CC(C)C[C@@H](NC(=O)c1ccc(Cl)s1)C(=O)Nc1ccc(-n2ccncc2=O)cc1
IC50 (Trypsin): > 10 µM | IC50 (Prothrombin): > 10 µM | IC50 (Coagulation factor X): 0.039 µM

CC(C)C[C@@H](NC(=O)c1ccc(Cl)s1)C(=O)Nc1ccc(N2CCOCC2=O)cc1
IC50 (Trypsin): > 10 µM | IC50 (Prothrombin): > 10 µM | IC50 (Coagulation factor X): 0.015 µM

CC[C@@H](NC(=O)c1ccc(Cl)s1)C(=O)Nc1ccc(N2CCOCC2=O)c(C)c1
IC50 (Trypsin): > 10 µM | MAD [1]: 6.5 mg/kg | IC50 (Prothrombin): > 10 µM | solubility [2]: 0.041 mg/mL (≈ 94.1 µM) | IC50 (Coagulation factor X): 0.011 µM

CC(C)[C@@H](NC(=O)c1ccc(Cl)s1)C(=O)Nc1ccc(N2CCOCC2=O)cc1
IC50 (Trypsin): > 10 µM | IC50 (Prothrombin): > 10 µM | IC50 (Coagulation factor X): 0.066 µM

COC[C@@H](NC(=O)c1ccc(Cl)s1)C(=O)Nc1ccc(N2CCOCC2=O)c(Cl)c1
IC50 (Trypsin): > 10 µM | IC50 (Prothrombin): > 10 µM | IC50 (Coagulation factor X): 0.013 µM

Cc1cc(NC(=O)[C@@H](CO)NC(=O)c2ccc(Cl)s2)ccc1N1CCOCC1=O
IC50 (Trypsin): > 10 µM | MAD [1]: 11 mg/kg | IC50 (Prothrombin): > 10 µM | solubility [2]: 0.52 mg/mL (≈ 1190 µM) | IC50 (Coagulation factor X): 0.029 µM

C[C@@H](NC(=O)c1ccc(Cl)s1)C(=O)Nc1ccc(N2CCOCC2=O)cc1
IC50 (Trypsin): > 10 µM | IC50 (Prothrombin): > 10 µM | IC50 (Coagulation factor X): 0.059 µM

O=C(CNC(=O)c1ccc(Cl)s1)Nc1ccc(N2CCOCC2=O)cc1
IC50 (Trypsin): > 10 µM | IC50 (Prothrombin): > 10 µM | IC50 (Coagulation factor X): 0.7 µM

CCC[C@@H](NC(=O)Nc1ccc(Cl)cc1)C(=O)Nc1ccc(N2CCOCC2=O)cc1
IC50 (Trypsin): > 10 µM | IC50 (Prothrombin): > 10 µM

CCCOC[C@@H](NC(=O)c1ccc(Cl)s1)C(=O)Nc1ccc(N2CCOCC2=O)c(C)c1
IC50 (Trypsin): > 10 µM | MAD [1]: 1.9 mg/kg | IC50 (Prothrombin): > 10 µM | solubility [2]: 0.092 mg/mL (≈ 192 µM) | IC50 (Coagulation factor X): 0.012 µM

CC[C@@H](NC(=O)c1ccc(Cl)s1)C(=O)Nc1ccc(N2CCOCC2=O)cc1
IC50 (Trypsin): > 10 µM | IC50 (Prothrombin): > 10 µM | IC50 (Coagulation factor X): 0.02 µM

COC[C@@H](NC(=O)c1ccc(Cl)s1)C(=O)Nc1ccc(N2CCOCC2=O)c(C)c1
half-life [3]: 34.2 min | AUC [4]: 1.1 µg·h/mL | AUC [5]: 0.271 µg·h/mL | Tmax [6]: 150 min | IC50 (Trypsin): > 10 µM | bioavailability [7]: ~60% | clearance [8]: 0.94 L/h/kg | AUC [9]: 0.212 µg·h/mL | MAD [1]: 11 mg/kg | Tmax [10]: 30 min | AUC [11]: 0.803 µg·h/mL | Cmax [12]: 0.161 µg/mL | AUC [13]: 0.117 µg·h/mL | half-life [14]: 66 min | Cmax [15]: 0.27 µg/mL | IC50 (Prothrombin): > 10 µM | clearance [16]: 1.3 L/h/kg | AUC [17]: 0.211 µg·h/mL | clearance [18]: 0.25 L/h/kg | Vd [19]: 0.81 L/kg | Vd [20]: 0.86 L/kg | bioavailability [21]: ~80% | half-life [22]: 138 min | solubility [2]: 0.51 mg/mL (≈ 1130 µM) | Tmax [23]: 30 min | Cmax [24]: 0.092 µg/mL | bioavailability [25]: ~60% | Vd [26]: 1.6 L/kg

CC(C)C[C@@H](NC(=O)c1ccc(Cl)s1)C(=O)Nc1ccc(-n2ccccc2=O)cc1
IC50 (Trypsin): > 10 µM | IC50 (Prothrombin): > 10 µM | IC50 (Coagulation factor X): 0.016 µM

COC[C@@H](NC(=O)c1ccc(Cl)s1)C(=O)Nc1ccc(N2CCOCC2=O)c(F)c1
IC50 (Trypsin): > 10 µM | IC50 (Prothrombin): > 10 µM | IC50 (Coagulation factor X): 0.022 µM

O=C(N[C@H](C(=O)Nc1ccc(N2CCOCC2=O)cc1)c1ccccc1)c1ccc(Cl)s1
IC50 (Trypsin): > 10 µM | IC50 (Prothrombin): > 10 µM | IC50 (Coagulation factor X): 0.026 µM

Cc1cc(NC(=O)[C@@H](C)NC(=O)c2ccc(Cl)s2)ccc1N1CCOCC1=O
IC50 (Trypsin): > 10 µM | MAD [1]: 2.8 mg/kg | IC50 (Prothrombin): > 10 µM | solubility [2]: 0.134 mg/mL (≈ 318 µM) | IC50 (Coagulation factor X): 0.015 µM

CCC[C@@H](NC(=O)c1ccc(Cl)s1)C(=O)Nc1ccc(N2CCOCC2=O)cc1
IC50 (Trypsin): > 10 µM | IC50 (Prothrombin): > 10 µM | IC50 (Coagulation factor X): 0.012 µM

O=C(CCc1ccc2nc(-c3ccc(Cl)s3)[nH]c2c1)Nc1ccc(N2CCOCC2=O)cc1F
IC50 (Prothrombin): > 10 µM

Cc1cc(NC(=O)[C@@H](CC(C)C)NC(=O)c2ccc(Cl)s2)ccc1N1CCOCC1=O
IC50 (Trypsin): > 10 µM | MAD [1]: 0.6 mg/kg | IC50 (Prothrombin): > 10 µM | solubility [2]: 0.029 mg/mL (≈ 62.5 µM) | IC50 (Coagulation factor X): 0.0072 µM

O=C(N[C@@H](C(=O)Nc1ccc(N2CCOCC2=O)cc1)c1ccccc1)c1ccc(Cl)s1
IC50 (Trypsin): > 10 µM | IC50 (Prothrombin): > 10 µM | IC50 (Coagulation factor X): 0.029 µM

CCC[C@@H](NC(=O)c1ccc(Cl)s1)C(=O)Nc1ccc(N2CCOCC2=O)c(C)c1
IC50 (Trypsin): > 10 µM | IC50 (Prothrombin): > 10 µM | IC50 (Coagulation factor X): 0.0095 µM

COC[C@@H](NC(=O)c1ccc(Cl)s1)C(=O)Nc1ccc(N2CCOCC2=O)c(C(F)(F)F)c1
IC50 (Coagulation factor X): 0.014 µM

CC(C)C[C@H](NC(=O)c1ccc(Cl)s1)C(=O)Nc1ccc(N2CCOCC2=O)cc1
IC50 (Trypsin): > 10 µM | IC50 (Prothrombin): > 10 µM | IC50 (Coagulation factor X): 0.13 µM
